Sampled rows, rich in hits. Any-hit rate of the full collection: about 2.5%.
Beta2AR agonist: agonists of human beta-2 adrenergic receptor inducing internalization; P07550; Am2.2-beta2AR cells, FAP receptor internalization, flow cytometry; response, % (no concentration beside the values); 340,000 compounds, 0.43% hits; AID 504454;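 active = response above a set limit, near 3 SD of response in nonfluorescent compounds, cut at about 42% in these data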
ABHD5 PLIN5 PPI: ABHD5-PLIN5 protein interaction inhibition; Q00G26+Q8WTS1; Split G. princeps luciferase complementation, luminescence, 4 h; inhibition, % at 4 µM; 360,000 compounds, 0.78% hits;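 active = inhibition above the mean inhibition across every tested compound plus 3 SD, cut at about 22% in these data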;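 note: 0% = DMSO only wells and the 100% control is not disclosed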
UHRF1 binding: human UHRF1 methylated DNA binding inhibitors | UHRF1 binding to methylated oligo, TR-FRET | 370,000 compounds, 0.75% hits | Q96T88 | inhibition, % at 4.4 µM | AID 687016; in the data active = inhibition above about 21%;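 note: UHRF1 SRA domain binding a hemimethylated CpG hairpin DNA probe; 0% = median of test compound wells and 100% = reference inhibitor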
MBD2 inh: MBD2-methylated oligo binding inhibition. Q9UBB5. inhibition, % at 4.4 µM. 370,000 compounds, 0.31% hits. TR-FRET, MBD2 binding to methylated oligonucleotide; in the data active = inhibition above about 13%
Target sequence (Q9UBB5 whole entry, looked up): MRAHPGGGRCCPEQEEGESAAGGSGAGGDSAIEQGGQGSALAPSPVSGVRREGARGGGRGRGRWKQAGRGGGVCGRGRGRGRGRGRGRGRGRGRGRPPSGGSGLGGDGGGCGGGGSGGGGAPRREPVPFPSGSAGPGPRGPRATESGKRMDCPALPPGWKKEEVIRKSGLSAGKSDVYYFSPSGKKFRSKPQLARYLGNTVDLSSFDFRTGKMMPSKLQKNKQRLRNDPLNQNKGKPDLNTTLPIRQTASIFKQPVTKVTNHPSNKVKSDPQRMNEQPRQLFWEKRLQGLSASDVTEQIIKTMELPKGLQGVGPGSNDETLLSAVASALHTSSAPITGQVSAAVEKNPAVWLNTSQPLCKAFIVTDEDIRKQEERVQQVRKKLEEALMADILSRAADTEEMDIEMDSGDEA
Arrestin-AP2 inh: inhibitors of human beta-arrestin and AP2 interaction | FITC-arrestin peptide / GST-AP2 beads, flow cytometry; AP2 beta2 appendage carries R879A mutation | inhibition, % at 10 µM | 340,000 compounds, 0.31% hits | AID 504490;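 active = inhibition above a set limit, near 3 SD of compounds lacking own fluorescence, cut at about 54% in these data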;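 note: plate controls were DMSO wells for no effect and 5 µM unlabelled arrestin peptide for full effect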
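Measured by: flow cytometry, FL1 (488/535 nm); Material: AP2 appendage R879A on GSH beads; Evaluation: percent response; Timing: pre-incubation 12 min, peptide binding 1 h, room temperature; Also added: 50 nM FITC-arrestin peptide; Medium: PBS with 0.05% Tween 20 and 0.1% BSA.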
Rin1-Abl PPI inh: human Rin1-Abl interaction inhibition | P00519+Q13671 | TR-FRET Rin1/Abl binding, biochemical | inhibition, % at 7.35 µM | 360,000 compounds, 0.4% hits | AID 588664; in the data active = inhibition above about 5%, passing the limit was not always enough
ABHD5 PLIN5 conf: confirmation of human ABHD5-PLIN5 interaction inhibitors | shares compounds with ABHD5 PLIN5 PPI | biochemical ABHD5-PLIN5 interaction, luminescence | inhibition, % at 4 µM | 2,200 compounds, 67% hits | AID 651612; in the data active = inhibition above about 23%;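 note: 0% = DMSO vehicle wells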
HNF4 counter: active in HNF4 split-luciferase counter-screen for ABHD5-PLIN5 inhibitors | HNF4 dimerization, luminescence, biochemical | inhibition, % at 4 µM | shares compounds with ABHD5 PLIN5 PPI | 2,200 compounds, 77% hits | AID 651674;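 active = mean inhibition across replicate wells exceeding the computed hit threshold, cut at about 13% in these data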;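 note: light from luciferase halves that rejoin when HNF4 fusion proteins dimerize; 0% = DMSO only wells and the 100% control is not given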
* = called active by the depositor.

`O=C(Oc1cccc2ccccc12)c1ccncc1` gave Beta2AR agonist 2, ABHD5 PLIN5 PPI 3, UHRF1 binding -2, MBD2 inh -1, Arrestin-AP2 inh 21 and Rin1-Abl PPI inh 3.
Screening C=CCN(c1ccccc1)S(=O)(=O)c1cccc(C(=O)NCC(c2ccc(F)cc2)N2CCOCC2)c1 (stereo not drawn) returned Beta2AR agonist 15, ABHD5 PLIN5 PPI 18, UHRF1 binding 2, MBD2 inh 3, Arrestin-AP2 inh 6 and Rin1-Abl PPI inh -1.
Screening CC(=O)/C=C/c1ccc2ccccc2n1 returned Beta2AR agonist 15, ABHD5 PLIN5 PPI 85*, UHRF1 binding 0, MBD2 inh 4, Arrestin-AP2 inh -4, Rin1-Abl PPI inh 0, ABHD5 PLIN5 conf 84* and HNF4 counter 91*.
For Cc1ccc2nc(N(CCCN(C)C)C(=O)c3cc(-c4cccs4)nc4ccccc34)sc2c1 the results were Beta2AR agonist 18, ABHD5 PLIN5 PPI 25*, UHRF1 binding 2, MBD2 inh 3, Arrestin-AP2 inh 15, Rin1-Abl PPI inh 0, ABHD5 PLIN5 conf 14 and HNF4 counter 1.
`Cc1[nH]nc2c1C(c1ccc(-c3ccc(Cl)cc3)o1)C(C#N)=C(N)O2` (stereo not drawn) gave Beta2AR agonist -1, ABHD5 PLIN5 PPI 28*, UHRF1 binding -10, MBD2 inh -6, Arrestin-AP2 inh 0, Rin1-Abl PPI inh -1, ABHD5 PLIN5 conf 17 and HNF4 counter 44*.
CC(=O)Nc1ccc(C(=O)/C=C/c2ccco2)cc1 was read as Beta2AR agonist 3, ABHD5 PLIN5 PPI 29*, UHRF1 binding 9, MBD2 inh 1, Arrestin-AP2 inh 5, Rin1-Abl PPI inh 2, ABHD5 PLIN5 conf 52* and HNF4 counter 57*.
C=CCN(CC#CC1=CCCCC1)Cc1ccc(OC)cc1OC was read as UHRF1 binding -1 and MBD2 inh -1.
CCn1c(C)c(C)c2cc(C(=O)NCCc3ccco3)ccc21 was read as Beta2AR agonist 16, ABHD5 PLIN5 PPI 30*, UHRF1 binding 4, MBD2 inh 7, Arrestin-AP2 inh 17, Rin1-Abl PPI inh 4, ABHD5 PLIN5 conf 10 and HNF4 counter 16*.
For CCCOc1ccc(C(CC(=O)O)NS(=O)(=O)c2ccc(NC(C)=O)cc2)cc1 (stereo not drawn) the results were Beta2AR agonist -2, ABHD5 PLIN5 PPI 2, UHRF1 binding -1, MBD2 inh -1, Arrestin-AP2 inh 0 and Rin1-Abl PPI inh 0.
For Cc1c[nH]c2cccc(-c3cccc4ccccc34)c12 the results were UHRF1 binding 1 and MBD2 inh 11.
`CC(C)Cc1ccc(C(C)CC2=CCC(CN(C)C)C2=O)cc1` (stereo not drawn) gave Beta2AR agonist 24, ABHD5 PLIN5 PPI 38*, UHRF1 binding -1, MBD2 inh 1, Arrestin-AP2 inh 7, Rin1-Abl PPI inh 5, ABHD5 PLIN5 conf 82* and HNF4 counter 81*.
Screening COc1ccc(C(=O)NCc2ccc(-n3cccc3)cc2)cc1OC returned Beta2AR agonist 1, ABHD5 PLIN5 PPI 2, UHRF1 binding 2, MBD2 inh 2, Arrestin-AP2 inh 11 and Rin1-Abl PPI inh 1.
`O=C(c1cn(-c2ccccc2)nc1-c1ccccc1)N1CCN(c2ccccn2)CC1` gave Beta2AR agonist -27, ABHD5 PLIN5 PPI 8, UHRF1 binding 2, MBD2 inh 1, Arrestin-AP2 inh 41 and Rin1-Abl PPI inh 6.
Screening O=[N+]([O-])c1ccccc1S(=O)(=O)Nc1ccc(S(=O)(=O)N2CCCC2)cc1 returned Beta2AR agonist 1, ABHD5 PLIN5 PPI 33*, UHRF1 binding -1, MBD2 inh 2, Arrestin-AP2 inh 24, Rin1-Abl PPI inh 0, ABHD5 PLIN5 conf 34* and HNF4 counter 48*.
CNc1ccc(Br)cc(C(=O)/C=C/c2cc(OC)ccc2OC)c1=O was read as Beta2AR agonist 10, ABHD5 PLIN5 PPI 26*, UHRF1 binding -1, MBD2 inh 1, Arrestin-AP2 inh 24, Rin1-Abl PPI inh 3, ABHD5 PLIN5 conf 63* and HNF4 counter 58*.
